Assays:
[1] = Cytotoxicity against human MT4 cells assessed as reduction in cell viability measured after 5 days by MTS/PES assay; assay type: cell-based
In short: (§1)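 MT-4 cells (RPMI-1640, 10% FCS, 1% L-glutamine) pre-incubated 30 min at 37 °C with compound, then infected with HIV-1 NL4.3 or HIV-2 ROD according to stock TCID50. After 5 days, CPE scored microscopically and viability read by MTS/PES at A490 to derive EC50; cytotoxicity measured by MTS/PES at 5 days in the same cells. SI = CC50/EC50. Mean ± S.D. of at least 3 experiments.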

[2] = system: Human immunodeficiency virus 1; assay: Antiviral activity against HIV1 NL4.3 infected in human MT4 cells assessed as reduction in virus-induced cytopathic effect preincubated for 30 mins followed by viral infection and measured after 5 days by MTS assay; assay type: functional, organism-based; details: Human immunodeficiency virus 1, NL4.3, MT4
[3] = Selectivity index, ratio of CC50 for human MT4 cells to EC50 for HIV1 NL4.3 infected in human MT4 cells; assay type: toxicity, cell-based; details: read-out: Ratio CC50/EC50; in short: as §1
[4] = Selectivity index, ratio of CC50 for human MT4 cells to EC50 for HIV-1 NL4.3 infected in human MT4 cells
[5] = system: Human immunodeficiency virus 2; assay: Antiviral activity against HIV-2 ROD infected in human MT4 cells assessed as reduction in virus-induced cytopathic effect preincubated for 30 mins followed by viral infection and measured after 5 days by MTS assay; details: Human immunodeficiency virus 2, ISOLATE ROD
Enterovirus A71 = assay: Antiviral activity against Enterovirus A 71 BrCr infected in human RD cells assessed as reduction in virus-induced cytopathic effect preincubated for 1 day followed by viral infection and measured after 3 days by MTS/PMS method; assay type: functional, organism-based; details: strain BRCR
In short: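 RD cells seeded in 96-well plates; next day serial compound dilutions plus virus at low MOI added. Incubation at 37 °C, 5% CO₂ until full CPE in untreated infected controls (3 days). Viability read by MTS/PMS; EC50 as 50% inhibition of virus-induced death from dose-response curves. CC50 from uninfected treated cells in the same setup; SI = CC50/EC50.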

[6] = Selectivity index, ratio of CC50 for human RD cells to EC50 for Enterovirus A71 BrCr infected in human RD cells; assay type: toxicity, cell-based; details: read-out: Ratio CC50/EC50
In short: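 RD cells seeded in 96-well plates; next day serial compound dilutions plus virus at low MOI added. Incubation at 37 °C, 5% CO₂ until full CPE in untreated infected controls (3 days). CC50 from uninfected treated cells in the same setup; SI = CC50/EC50.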

Q: For `O=C(CCC(CCC(=O)NC(Cc1cn(Cc2ccccc2)c2ccccc12)C(=O)O)(CCC(=O)NC(Cc1cn(Cc2ccccc2)c2ccccc12)C(=O)O)[N+](=O)[O-])NC(Cc1cn(Cc2ccccc2)c2ccccc12)C(=O)O` (stereo unspecified), which CC50 at 120 h [1] is on record?
A: Its CC50 at 120 h is greater than 100 µM.

Q: What about the EC50 [2] of the same compound?
A: The EC50 was 49 µM.

Q: And the selectivity ratio [3]?
A: The selectivity ratio was greater than 2.

Q: And the selectivity ratio [4]?
A: The selectivity ratio was greater than 2.

Q: What about the EC50 [5] of the same compound?
A: The EC50 was 38 µM.

Q: Which results are given for `O=C(CCC(CCC(=O)NC(Cc1c(-c2ccc([N+](=O)[O-])cc2)[nH]c2ccccc12)C(=O)O)(CCC(=O)NC(Cc1c(-c2ccc([N+](=O)[O-])cc2)[nH]c2ccccc12)C(=O)O)[N+](=O)[O-])NC(Cc1c(-c2ccc([N+](=O)[O-])cc2)[nH]c2ccccc12)C(=O)O` (stereo unspecified)?
A: CC50 at 120 h [1]: > 100 µM; EC50 [2]: 41 µM; selectivity ratio [3]: > 2; selectivity ratio [4]: > 2; EC50 [5]: 43 µM; EC50 (Enterovirus A71): 28.8 µM; EC90 (Enterovirus A71): 58.2 µM

Q: Which results are given for `O=C(CCC(CCC(=O)NC(Cc1cn(Cc2ccc(C(=O)O)cc2)c2ccccc12)C(=O)O)(CCC(=O)NC(Cc1cn(Cc2ccc(C(=O)O)cc2)c2ccccc12)C(=O)O)[N+](=O)[O-])NC(Cc1cn(Cc2ccc(C(=O)O)cc2)c2ccccc12)C(=O)O` (stereo unspecified)?
A: CC50 at 120 h [1]: > 100 µM; EC50 [2]: 41 µM; selectivity ratio [3]: > 2.4; selectivity ratio [4]: > 2.4; EC50 [5]: 47 µM

Q: What does the source list for `O=C(CCC(CCC(=O)NC(Cc1c(-c2ccc(C(F)(F)F)cc2)[nH]c2ccccc12)C(=O)O)(CCC(=O)NC(Cc1c(-c2ccc(C(F)(F)F)cc2)[nH]c2ccccc12)C(=O)O)[N+](=O)[O-])NC(Cc1c(-c2ccc(C(F)(F)F)cc2)[nH]c2ccccc12)C(=O)O` (stereo unspecified)?
A: CC50 at 120 h [1]: > 100 µM; EC50 [2]: 26 µM; selectivity ratio [3]: > 4; selectivity ratio [4]: > 4; EC50 [5]: 68 µM; EC50 (Enterovirus A71): > 78.9 µM

Q: What does the source list for `CN[C@@H]1[C@H](O[C@@H]2OC[C@@H](O)[C@H](O)[C@H]2O)[C@@H](O)[C@H](O[C@H]2c3cc(C)c(C(=O)N[C@H](C)C(=O)O)c(O)c3-c3c(cc4c(c3O)C(=O)c3cc(OC)cc(O)c3C4=O)[C@@H]2O)O[C@@H]1C` [PRADIMICIN A]?
A: CC50 at 120 h [1]: > 100 µM; EC50 [2]: 3.3 µM; selectivity ratio [3]: > 30.3; selectivity ratio [4]: > 30.3

Q: Which CC50 at 120 h [1] does the source give for `O=C(CCC(CCC(=O)NC(Cc1c(-c2ccc(Br)cc2)[nH]c2ccccc12)C(=O)O)(CCC(=O)NC(Cc1c(-c2ccc(Br)cc2)[nH]c2ccccc12)C(=O)O)[N+](=O)[O-])NC(Cc1c(-c2ccc(Br)cc2)[nH]c2ccccc12)C(=O)O` (stereo unspecified) here?
A: Its CC50 at 120 h is 30 µM.

Q: What about the EC50 [2] of the same compound?
A: The EC50 was greater than 30 µM.

Q: What about the EC50 [5] of the same compound?
A: The EC50 was greater than 30 µM.

Q: What about the EC50 (Enterovirus A71) of the same compound?
A: Its EC50 is 65.2 µM.

Q: With `O=C(CCC(CCC(=O)NC(Cc1c(-c2ccccc2F)[nH]c2ccccc12)C(=O)O)(CCC(=O)NC(Cc1c(-c2ccccc2F)[nH]c2ccccc12)C(=O)O)[N+](=O)[O-])NC(Cc1c(-c2ccccc2F)[nH]c2ccccc12)C(=O)O` (stereo unspecified) as the compound, how does the CC50 at 120 h [1] read?
A: Its CC50 at 120 h is greater than 100 µM.

Q: What about the EC50 [2] of the same compound?
A: Its EC50 is 35 µM.

Q: And the selectivity ratio [3]?
A: Its selectivity ratio is greater than 3.

Q: What about the selectivity ratio [4] of the same compound?
A: Its selectivity ratio is greater than 3.

Q: What about the EC50 [5] of the same compound?
A: The EC50 was greater than 100 µM.

Q: What about the EC50 (Enterovirus A71) of the same compound?
A: Its EC50 is greater than 89.4 µM.

Q: With `O=C(CCC(CCC(=O)NC(Cc1c(-c2ccc(C(=O)O)cc2)[nH]c2ccccc12)C(=O)O)(CCC(=O)NC(Cc1c(-c2ccc(C(=O)O)cc2)[nH]c2ccccc12)C(=O)O)[N+](=O)[O-])NC(Cc1c(-c2ccc(C(=O)O)cc2)[nH]c2ccccc12)C(=O)O` (stereo unspecified) as the compound, how does the CC50 at 120 h [1] read?
A: The CC50 at 120 h was 71 µM.

Q: And the EC50 [2]?
A: The EC50 was 2.4 µM.

Q: And the selectivity ratio [3]?
A: The selectivity ratio was 29.6.

Q: And the selectivity ratio [4]?
A: The selectivity ratio was 29.6.

Q: And the EC50 [5]?
A: Its EC50 is greater than 71 µM.

Q: And the EC50 (Enterovirus A71)?
A: Its EC50 is 12.2 µM.

Q: What does the source list for `O=C(CCOCC(COCCC(=O)NC(Cc1cn(Cc2ccc(C(=O)O)cc2)c2ccccc12)C(=O)O)(COCCC(=O)NC(Cc1cn(Cc2ccc(C(=O)O)cc2)c2ccccc12)C(=O)O)COCCC(=O)NC(Cc1cn(Cc2ccc(C(=O)O)cc2)c2ccccc12)C(=O)O)NC(Cc1cn(Cc2ccc(C(=O)O)cc2)c2ccccc12)C(=O)O` (stereo unspecified)?
A: CC50 at 120 h [1]: 76 µM; EC50 [2]: > 76 µM; EC50 [5]: > 76 µM; EC50 (Enterovirus A71): > 19.5 µM

Q: Which CC50 at 120 h [1] does the source give for `O=C(CCC(CCC(=O)NC(Cc1cn(Cc2ccc(F)cc2)c2ccccc12)C(=O)O)(CCC(=O)NC(Cc1cn(Cc2ccc(F)cc2)c2ccccc12)C(=O)O)[N+](=O)[O-])NC(Cc1cn(Cc2ccc(F)cc2)c2ccccc12)C(=O)O` (stereo unspecified) here?
A: Its CC50 at 120 h is greater than 100 µM.

Q: What about the EC50 [2] of the same compound?
A: Its EC50 is 43 µM.

Q: What about the selectivity ratio [3] of the same compound?
A: The selectivity ratio was greater than 2.3.

Q: And the selectivity ratio [4]?
A: Its selectivity ratio is greater than 2.3.

Q: What about the EC50 [5] of the same compound?
A: Its EC50 is 34 µM.

Q: With `O=C(CCC(CCC(=O)NC(Cc1c[nH]c2ccccc12)C(=O)O)(CCC(=O)NC(Cc1c[nH]c2ccccc12)C(=O)O)[N+](=O)[O-])NC(Cc1c[nH]c2ccccc12)C(=O)O` (stereo unspecified) as the compound, how does the CC50 at 120 h [1] read?
A: Its CC50 at 120 h is greater than 100 µM.

Q: And the EC50 [2]?
A: Its EC50 is greater than 100 µM.

Q: What about the EC50 [5] of the same compound?
A: Its EC50 is greater than 100 µM.

Q: And the EC50 (Enterovirus A71)?
A: The EC50 was greater than 120 µM.

Q: With `COc1ccc(-c2[nH]c3ccccc3c2CC(NC(=O)CCC(CCC(=O)NC(Cc2c(-c3ccc(OC)cc3)[nH]c3ccccc23)C(=O)O)(CCC(=O)NC(Cc2c(-c3ccc(OC)cc3)[nH]c3ccccc23)C(=O)O)[N+](=O)[O-])C(=O)O)cc1` (stereo unspecified) as the compound, how does the CC50 at 120 h [1] read?
A: Its CC50 at 120 h is 9.3 µM.

Q: What about the EC50 [2] of the same compound?
A: Its EC50 is greater than 9.3 µM.

Q: And the EC50 [5]?
A: Its EC50 is greater than 9.3 µM.

Q: What about the EC50 (Enterovirus A71) of the same compound?
A: Its EC50 is greater than 86.6 µM.

Q: With `O=C(CCC(CCC(=O)NC(Cc1c(-c2cccc(C(=O)O)c2)[nH]c2ccccc12)C(=O)O)(CCC(=O)NC(Cc1c(-c2cccc(C(=O)O)c2)[nH]c2ccccc12)C(=O)O)[N+](=O)[O-])NC(Cc1c(-c2cccc(C(=O)O)c2)[nH]c2ccccc12)C(=O)O` (stereo unspecified) as the compound, how does the CC50 at 120 h [1] read?
A: Its CC50 at 120 h is greater than 100 µM.

Q: And the EC50 [2]?
A: Its EC50 is 16 µM.

Q: What about the selectivity ratio [6] of the same compound?
A: The selectivity ratio was greater than 73.4.

Q: And the selectivity ratio [3]?
A: Its selectivity ratio is greater than 6.

Q: What about the selectivity ratio [4] of the same compound?
A: The selectivity ratio was greater than 6.

Q: And the EC50 [5]?
A: Its EC50 is 64 µM.

Q: And the EC50 (Enterovirus A71)?
A: The EC50 was 0.99 µM.

Q: And the EC90 (Enterovirus A71)?
A: Its EC90 is 1.35 µM.

Q: Which CC50 at 120 h [1] does the source give for `O=C(CCOCC(COCCC(=O)NC(Cc1c[nH]c2ccccc12)C(=O)O)(COCCC(=O)NC(Cc1c[nH]c2ccccc12)C(=O)O)COCCC(=O)NC(Cc1c[nH]c2ccccc12)C(=O)O)NC(Cc1c[nH]c2ccccc12)C(=O)O` (stereo unspecified) here?
A: Its CC50 at 120 h is greater than 250 µM.

Q: And the EC50 [2]?
A: Its EC50 is greater than 250 µM.

Q: And the EC50 [5]?
A: Its EC50 is greater than 250 µM.

Q: And the EC50 (Enterovirus A71)?
A: The EC50 was greater than 100 µM.

Q: What does the source list for `O=C(CCC(CCC(=O)NC(Cc1c(-c2ccccc2)[nH]c2ccccc12)C(=O)O)(CCC(=O)NC(Cc1c(-c2ccccc2)[nH]c2ccccc12)C(=O)O)[N+](=O)[O-])NC(Cc1c(-c2ccccc2)[nH]c2ccccc12)C(=O)O` (stereo unspecified)?
A: CC50 at 120 h [1]: 83 µM; EC50 [2]: 19 µM; selectivity ratio [3]: 4.4; selectivity ratio [4]: 4.4; EC50 [5]: > 83 µM; EC50 (Enterovirus A71): > 100 µM

Q: What does the source list for `O=C(CCOCC(COCCC(=O)NC(Cc1c(-c2ccc(C(=O)O)cc2)[nH]c2ccccc12)C(=O)O)(COCCC(=O)NC(Cc1c(-c2ccc(C(=O)O)cc2)[nH]c2ccccc12)C(=O)O)COCCC(=O)NC(Cc1c(-c2ccc(C(=O)O)cc2)[nH]c2ccccc12)C(=O)O)NC(Cc1c(-c2ccc(C(=O)O)cc2)[nH]c2ccccc12)C(=O)O` (stereo unspecified)?
A: CC50 at 120 h [1]: > 100 µM; EC50 [2]: 0.73 µM; selectivity ratio [6]: 161; selectivity ratio [3]: > 137; selectivity ratio [4]: > 137; EC50 [5]: 0.75 µM; EC50 (Enterovirus A71): 0.37 µM; EC90 (Enterovirus A71): 0.63 µM

Reference: ChEMBL document CHEMBL4321868, “Scaffold Simplification Strategy Leads to a Novel Generation of Dual Human Immunodeficiency Virus and Enterovirus-A71 Entry Inhibitors” (J Med Chem, 2020)
